In the library only some 4.6% were active in any assay of this set; here they are far more common.
Arr AP2 block = inhibitors of beta-arrestin/AP2 binding, primary screen, biochemical, GPCR trafficking, flow cytometry | beta-arrestin 1 C-terminal peptide binding to AP2 beta2-adaptin appendage (human) | hit rate 0.31% among 340,000 | FITC-arrestin peptide / GST-AP2 beads; AP2 beta2 appendage carries R879A mutation | AID 504490, 2011 | inhibition, % at 10 µM;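 active = inhibition above a set limit, near 3 SD of compounds lacking own fluorescence, cut at about 54% in these data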;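 note: plate controls were DMSO wells for no effect and 5 µM unlabelled arrestin peptide for full effect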
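Assay system: GST-AP2 R879A bound to glutathione beads, E. coli-expressed; Medium: PBS with 0.05% Tween 20 and 0.1% BSA; Also added: fluorescein-tagged arrestin peptide at 50 nM final; Timing: 12 min plus 1 h, RT; Measured by: flow cytometry, FL1 (488/535 nm); Evaluation: percent drop in bead-associated FITC signal.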
PolyA inhibitor = polyadenylation inhibitors in yeast reporter cells, primary screen, luminescence, S. cerevisiae. AID 1875, 2009. S. cerevisiae SKY197-pL101 polyadenylation reporter, beta-gal luminescence; efflux-impaired pdr1/pdr3 knockout yeast; score 100 = 6 SD above DMSO. hit rate 0.02% among 300,000. activity score, % at 12 µM;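 active = lowest replicate activity score at least 50, where 100 means six control SD above control mean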;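 note: yeast exposed to compound for 9 h at 30 °C; higher score means more reporter readthrough which indicates perturbed polyadenylation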
ALR inh = inhibitors of human ALR sulfhydryl oxidase, primary screen, biochemical, H2O2 detection, HRP-luminol luminescence, single point. hit rate 3.8% among 290,000. inhibition, % (test concentration not listed). purified ALR, DTT oxidation;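 active = mean replicate inhibition above about 79%, with every replicate also reaching it, limit read from the data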
NALP1 inh = NALP1 inflammasome inhibitors in reconstituted yeast, colorimetric, S. cerevisiae, triplicate retest; hit rate 0.61% among 280,000; inhibition, % at 10 µM; AID 2071, 2009; S. cerevisiae NALP1/ASC/caspase-1 growth, X-gal OD620, 72 h; in the data active = inhibition mostly above about 24%, no sharp cut-off; inactive = mostly below about 32%
NLRP3 yeast inh = NALP3 inflammasome inhibitors in reconstituted yeast, primary screen, luminescence, uHTS; inhibition, % at 10 µM; Yeast reconstituted NLRP3/ASC/caspase-1, beta-gal luminescence, 24 h; hit rate 0.39% among 330,000;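 active = inhibition of 50% or more; inactive = inhibition below 50%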;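 note: plate controls were induced DMSO wells for no effect and uninduced yeast grown without galactose for full effect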
Pemphigus Ab inh = inhibitors of pemphigus antibody binding to DSG3, primary screen, biochemical, bead-based, flow cytometry, scFv-GFP; Desmoglein-3 (Homo sapiens), P32926; DSG3-coupled beads, scFv-anti-DSG3-GFP binding; active compounds read low; binding (percent of control), % at 10 µM; hit rate 0.48% among 310,000;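 active = binding more than 3 SD below its plate's average and above zero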;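 note: hits lower antibody fragment binding to DSG3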
Target sequence (P32926 whole entry, looked up, the tested form may be a part): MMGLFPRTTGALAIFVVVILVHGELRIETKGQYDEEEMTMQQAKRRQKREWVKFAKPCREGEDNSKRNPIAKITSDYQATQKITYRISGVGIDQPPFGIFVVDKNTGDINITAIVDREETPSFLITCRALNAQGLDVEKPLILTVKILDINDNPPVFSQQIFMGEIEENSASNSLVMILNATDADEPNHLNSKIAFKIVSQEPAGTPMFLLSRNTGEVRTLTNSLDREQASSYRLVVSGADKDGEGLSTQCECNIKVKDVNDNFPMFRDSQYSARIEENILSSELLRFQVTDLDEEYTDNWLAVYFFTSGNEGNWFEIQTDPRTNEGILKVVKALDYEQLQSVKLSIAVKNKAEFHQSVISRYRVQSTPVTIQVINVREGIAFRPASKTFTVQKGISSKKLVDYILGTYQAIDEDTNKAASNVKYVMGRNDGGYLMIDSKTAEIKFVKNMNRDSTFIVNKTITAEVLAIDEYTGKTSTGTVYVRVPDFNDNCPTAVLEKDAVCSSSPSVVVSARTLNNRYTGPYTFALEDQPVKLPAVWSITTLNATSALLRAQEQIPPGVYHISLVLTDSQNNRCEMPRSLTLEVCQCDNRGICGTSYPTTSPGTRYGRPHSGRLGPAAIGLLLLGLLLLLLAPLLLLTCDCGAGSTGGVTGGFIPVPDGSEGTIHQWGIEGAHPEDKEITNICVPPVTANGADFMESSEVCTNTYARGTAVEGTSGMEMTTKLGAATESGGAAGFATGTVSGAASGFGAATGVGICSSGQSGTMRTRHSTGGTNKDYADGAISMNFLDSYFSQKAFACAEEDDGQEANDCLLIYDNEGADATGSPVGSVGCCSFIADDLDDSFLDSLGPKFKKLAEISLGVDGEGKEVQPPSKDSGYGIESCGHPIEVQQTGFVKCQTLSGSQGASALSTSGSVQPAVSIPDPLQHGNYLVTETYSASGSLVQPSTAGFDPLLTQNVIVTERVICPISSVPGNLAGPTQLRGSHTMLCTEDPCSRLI
NALP3 confirm = NALP3 inhibitors retested in yeast, confirmation, luminescence, single concentration; shares compounds with NLRP3 yeast inh; yeast expressing human NALP3; inhibition, % at 10 µM; hit rate 81% among 1,300; in the data active = inhibition above about 48%
Casp1 ASC ctr = CASP1-PYCARD signaling inhibition in yeast, confirmatory test, counterassay for NLRP3 inhibitor program, one-dose; shares compounds with NLRP3 yeast inh; yeast expressing Caspase-1-ASC, luminescence counter screen; inhibition, % at 10 µM; hit rate 66% among 1,000
NALP3 yeast rt = NALP3 inhibitors in yeast, repeat test, confirmation, luminescence, single concentration, retest; shares compounds with NLRP3 yeast inh; yeast expressing human NALP3, luminescence read-out; inhibition, % at 10 µM; hit rate 53% among 1,000; AID 488794, 2010
Active calls of the source: *; · = not tested or not shown. Cut-off read from the data, not from the text of the source, unless noted: active = inhibition above about 50%; inactive = the rest.

SMILES	Arr AP2 block	PolyA inhibitor	ALR inh	NALP1 inh	NLRP3 yeast inh	Pemphigus Ab inh	NALP3 confirm	Casp1 ASC ctr	NALP3 yeast rt
CCSc1nnc(NC(=O)c2cnccn2)s1	·	-2.6	1.7	-1.9	20.6	·	·	·	·
Nc1ccc(Br)cc1-c1nc2ccccc2[nH]c1=O	18.2	-4.0	·	-0.9	53.9*	98.3	23.5	·	·
c1ccc2[nH]c(CSc3nc4ccccc4s3)nc2c1	24.7	8.6	-7.0	5.5	59.0*	107.1	74.7*	55.5*	60.7*
CNc1nc(N)c([N+](=O)[O-])c(Nc2cccc(F)c2)n1	3.6	2.6	-3.7	8.3	74.6*	96.8	86.5*	77.8*	56.3*
CN(c1ccccc1)S(=O)(=O)c1cccc(NC(=O)c2ccc(Cl)c([N+](=O)[O-])c2)c1	25.0	·	4.3	·	9.5	104.5	·	·	·
COCCn1c(Cc2ccccc2)nnc1SCC(=O)N1CCCC1=O	28.4	·	10.9	·	-3.6	99.9	·	·	·
O=C(Oc1c(Cl)cc(Cl)c2cccnc12)c1ccco1	-1.1	-57.1	-6.2	31.4	70.6*	116.2	83.8*	·	·
O=C(Nc1nnc(CCc2ccccc2)s1)c1ccccc1	-11.2	11.1	-6.2	20.4	51.0*	118.6	70.3*	25.4	41.6
CCOc1ccc(N2C=Nc3ccc(OCC)cc3C2)cc1	-6.9	10.6	9.4	36.2	58.6*	102.2	60.6*	60.0*	51.4*
Cc1ccc(OCCn2c(=S)[nH]c3ccccc32)c(C(C)C)c1	15.3	-2.8	20.8	13.3	74.8*	102.6	81.4*	55.6*	49.6
Cc1cccc(NC(=O)c2cc3ccccc3o2)c1	-6.2	-7.9	·	10.2	54.1*	101.1	72.0*	58.8*	52.5*
COc1ccc(C)cc1-n1nnnc1SCC1CCCCO1 (stereo unspecified)	-0.6	-12.8	-1.7	-1.2	53.3*	87.3	33.6	·	·
O=C(NCC(c1ccco1)N1CCc2ccccc21)c1c(F)cccc1F (stereo unspecified)	-5.5	14.5	28.5	·	22.7	104.6	·	·	·
O=C(NCCNCCO)c1c(O)c2cccc3c2n(c1=O)CCC3	7.0	12.9	-1.0	14.5	53.2*	120.5	62.8*	35.9	33.6
COc1ccc(NC(=O)CSc2sc3c(O)cc(=O)[nH]c3c2C#N)c(OC)c1	-6.5	5.1	32.8	1.6	17.9	100.7	·	·	·
Cc1cccc(NC(=O)c2ccc(S(=O)(=O)N3CCCCC3)cc2)c1	17.6	-2.7	-7.8	19.2	52.0*	95.7	60.0*	59.9*	51.9*
Clc1ccc2nc(CSc3nc4ccccc4o3)cn2c1	9.5	-1.0	-1.2	6.7	56.7*	98.3	72.8*	68.6*	60.4*
COc1ccc(N=C(C)C2=C(O)c3ccccc3C2=O)cc1	10.1	-2.7	-5.5	32.0	50.2*	129.7	41.9	57.4*	36.3
O=C(CN1CCN(S(=O)(=O)c2ccccc2)CC1)Nc1ccc2c(c1)CCC2	-10.1	1.3	-4.8	21.5	-0.3	123.9	·	·	·
S=c1[nH]c2ccccc2n2cccc12	6.8	-2.6	-6.0	3.2	18.0	108.6	·	·	·
CCCc1c(C(=O)N/N=C/c2cccc3ccccc23)nnn1-c1nonc1N	-7.9	-11.8	-2.2	13.8	12.1	·	·	·	·
CCOC(=O)c1ccccc1NC(=O)COC(=O)CN1C(=O)C2CC=CCC2C1=O (stereo unspecified)	-5.6	-11.1	3.0	13.4	8.4	122.7	·	·	·
CN(CCCS(=O)(=O)[O-])c1ccc(/C=C/c2ccc3ccccc3[n+]2C)cc1	-21.7	10.7	15.7	14.4	2.1	93.6	·	·	·
Cn1c(N2CCCC2)nc2c1c(=O)n(Cc1ccc(Cl)cc1)c(=O)n2C	-0.5	3.6	8.4	20.4	73.7*	107.0	33.2	·	·
c1ccc(CNc2cccnc2)cc1	·	·	·	·	·	102.9	·	·	·
SMILES	Arr AP2 block	PolyA inhibitor	ALR inh	NALP1 inh	NLRP3 yeast inh	Pemphigus Ab inh	NALP3 confirm	Casp1 ASC ctr	NALP3 yeast rt
O=C(NCCNC(=O)c1ccc(-c2cc(Cl)ccc2Cl)o1)c1cnccn1	·	·	·	·	·	106.1	·	·	·
Cc1ccc2nc(N3C(=O)CNC3=S)sc2c1	0.8	28.9	93.2*	-7.2	80.6*	100.4	61.1*	87.4*	82.6*
COc1ccccc1N1CCN(S(=O)(=O)/C=C/c2ccccc2)CC1	8.2	-0.3	-2.3	40.6	15.2	106.9	·	·	·
COc1ccc2c(c1)c1ncn(CCN3CCCC3)c(=O)c1n2C	3.8	2.3	-26.0	9.0	-0.5	101.9	·	·	·
N/C(=N\N=C/c1ccc(F)cc1)N/N=C\c1ccc(F)cc1	-9.6	-21.3	·	-10.1	63.9*	117.8	76.2*	69.9*	64.7*
CCCCN(C(=O)c1cc(S(=O)(=O)N2CCCCCC2)ccc1OC)c1ccccc1	-12.4	-12.4	1.0	·	11.6	96.3	·	·	·
O=C(COc1ccc(Cl)cc1[N+](=O)[O-])NC1CCCCC1	42.0	-6.6	-11.7	6.1	53.4*	100.4	48.1	58.0*	47.0
CC(Cc1ccccc1)(NC(=O)CN)c1ccccc1 (stereo unspecified)	·	-6.4	6.0	62.7*	91.2*	·	95.5*	93.8*	93.3*
CNc1nc(N)c([N+](=O)[O-])c(Nc2cccc(Cl)c2)n1	-1.2	-44.8	·	5.6	60.4*	106.7	65.9*	·	·
Cc1cccc(C(=O)Nc2nnc(-c3cccnc3)o2)c1	-6.4	-5.6	5.9	-8.2	-0.1	98.1	·	·	·
CCCCCCCCCCCCCCCC(=O)OC(CC(=O)O)C[N+](C)(C)C (stereo unspecified)	-3.3	·	·	·	57.0*	93.1	45.2	67.0*	44.6
COc1ccc(/C=C/C(=O)NC(=S)NNC(=O)c2cc(OC)c(OC)c(OC)c2)cc1OC	-4.8	-16.3	56.9	13.3	32.1	104.7	·	·	·
O=C(Nc1cccc(NC(=O)c2ccco2)c1)c1cccc(Br)c1	23.5	0.9	·	6.7	13.2	108.0	·	·	·

Bioassay records (PubChem BioAssay)
